The test system of data set [1] is Liver microsome. The experiment in a line: Drug metabolism in human liver microsomes assessed as Vmax/Km ratio for T-5224 acyl O-glucuronide formation per mg protein after 10 to 60 mins by HPLC method. The data set is classed as ADME. Put shortly:
(§1)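 Pooled liver (0.5 mg protein/mL) or intestinal (0.25 mg protein/mL) microsomes in 50 mM Tris-HCl pH 7.5, 8 mM MgCl2, alamethicin, 2% DMSO. T-5224 at 1–50 μM, 5 min preincubation at 37°C, started with 2 mM UDPGA. Incubated 10 min, or 20 min for intestinal microsomes at 1–5 μM. Acetonitrile stop, glucuronides by HPLC at 290 nm. Triplicates fitted to a substrate-inhibition model.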
On the technique in general: Liver microsomes are vesicles of endoplasmic reticulum, rich in cytochrome P450 enzymes.

The subject of data set [2] is Liver microsome. Kind of data set: Drug metabolism in human liver microsomes assessed as T-5224 hydroxyl O-glucuronide formation per mg protein after 10 to 60 mins by HPLC method. It counts as ADME. Put shortly: as §1
Data set [3] concerns the target T1, UDP-glucuronosyltransferase 1A1 (Homo sapiens, UniProt P22309).
T1 sequence (P22309 whole entry): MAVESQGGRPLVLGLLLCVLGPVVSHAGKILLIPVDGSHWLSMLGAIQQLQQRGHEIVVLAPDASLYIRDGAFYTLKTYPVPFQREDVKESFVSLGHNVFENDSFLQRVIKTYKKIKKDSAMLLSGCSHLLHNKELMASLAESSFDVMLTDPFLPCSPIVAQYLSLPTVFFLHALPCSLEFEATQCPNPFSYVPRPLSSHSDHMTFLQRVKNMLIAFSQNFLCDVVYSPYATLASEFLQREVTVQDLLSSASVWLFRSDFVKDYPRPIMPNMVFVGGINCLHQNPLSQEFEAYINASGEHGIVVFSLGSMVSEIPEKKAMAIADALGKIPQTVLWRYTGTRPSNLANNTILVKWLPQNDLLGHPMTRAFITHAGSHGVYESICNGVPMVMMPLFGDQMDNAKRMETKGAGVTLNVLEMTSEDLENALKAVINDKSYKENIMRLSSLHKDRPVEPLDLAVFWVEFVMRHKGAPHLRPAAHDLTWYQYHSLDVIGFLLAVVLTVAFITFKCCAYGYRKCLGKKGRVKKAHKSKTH
Kind of data set: Drug metabolism assessed as human UGT1A1-mediated T-5224 hydroxyl O-glucuronide formation at 10 uM […] in presence of beta-estradiol by HPLC method. It counts as ADME. The following applies: recombinant enzyme. The method in brief: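 Pooled human liver microsomes or recombinant UGT1A1 were incubated with 10 μM T-5224, 2 mM UDPGA and β-estradiol at 0–500 μM (2% DMSO), in Tris-HCl/MgCl2/alamethicin buffer. Incubation was 10 min (liver microsomes) or 60 min (UGT1A1) at 37°C. G2/G3 were read by HPLC at 290 nm, as mean ± SD, n = 3.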

The test system of data set [4] is Liver microsome. The experiment in a line: Drug metabolism in human liver microsomes assessed as T-5224 hydroxyl O-glucuronide formation after 10 to 60 mins by HPLC method. The data set is classed as ADME. Put shortly: as §1
In data set [5] the target is T2, UDP-glucuronosyltransferase 1A3 (Homo sapiens, UniProt P35503).
T2 sequence (P35503 whole entry): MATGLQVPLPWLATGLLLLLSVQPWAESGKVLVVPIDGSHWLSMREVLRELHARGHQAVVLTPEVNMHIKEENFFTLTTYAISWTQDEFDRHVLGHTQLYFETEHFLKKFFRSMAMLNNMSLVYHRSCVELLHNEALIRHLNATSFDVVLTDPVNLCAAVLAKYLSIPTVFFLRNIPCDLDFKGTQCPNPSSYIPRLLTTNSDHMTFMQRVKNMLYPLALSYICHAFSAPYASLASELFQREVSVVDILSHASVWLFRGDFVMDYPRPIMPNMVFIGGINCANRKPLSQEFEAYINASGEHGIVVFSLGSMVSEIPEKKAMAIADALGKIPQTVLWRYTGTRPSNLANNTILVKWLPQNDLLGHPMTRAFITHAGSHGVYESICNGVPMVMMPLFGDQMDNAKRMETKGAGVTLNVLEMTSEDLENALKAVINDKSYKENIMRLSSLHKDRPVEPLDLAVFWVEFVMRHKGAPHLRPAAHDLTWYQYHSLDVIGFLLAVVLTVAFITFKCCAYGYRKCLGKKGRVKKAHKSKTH
Kind of data set: Drug metabolism assessed as Vmax/Km ratio for human UGT1A3-mediated T-5224 acyl O-glucuronide formation per mg protein after 10 to 60 mins in presence of UDP-glucuronic acid by HPLC method. The data set is classed as ADME. The conditions noted are these: recombinant enzyme. The method in brief:
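Kinetics used recombinant UGT1A1, 1A3 or 1A8 (0.1 mg protein/mL) with T-5224 at 1–50 μM, 2 mM UDPGA and 60 min at 37°C, in triplicate. G2/G3 were measured by HPLC at 290 nm and fitted to a substrate-inhibition model (Vmax, Km, Ksi). UGT content was quantified by immunoblot, and kcat = Vmax/E0 was derived from it.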

Data set [6] is described as follows: Drug metabolism in human intestinal microsomes assessed as T-5224 acyl O-glucuronide formation after 10 to 60 mins by HPLC method. It counts as ADME, Intestine, Microsome. The method in brief:
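Pooled liver microsomes (0.5 mg/mL) were incubated 10 min. Pooled intestinal microsomes (0.25 mg/mL) ran 10 min at T-5224 10–50 μM and 20 min at 1–5 μM. Buffer was 50 mM Tris-HCl pH 7.5 with 8 mM MgCl2, alamethicin and 2 mM UDPGA, at 37°C, in triplicate. Glucuronides G2/G3 were read by HPLC at 290 nm and fitted for Vmax/Km.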

The nature of data set [7]: Substrate inhibition of T-5224 hydroxyl O-glucuronide formation in human intestinal microsomes after 10 to 60 mins by HPLC method. Also on record: species or system Intestine, Microsome. The method in brief: as §1
Data set [8] has as its target T3, Cytochrome P450 1A2 (Homo sapiens, UniProt P05177).
T3 sequence (P05177 whole entry): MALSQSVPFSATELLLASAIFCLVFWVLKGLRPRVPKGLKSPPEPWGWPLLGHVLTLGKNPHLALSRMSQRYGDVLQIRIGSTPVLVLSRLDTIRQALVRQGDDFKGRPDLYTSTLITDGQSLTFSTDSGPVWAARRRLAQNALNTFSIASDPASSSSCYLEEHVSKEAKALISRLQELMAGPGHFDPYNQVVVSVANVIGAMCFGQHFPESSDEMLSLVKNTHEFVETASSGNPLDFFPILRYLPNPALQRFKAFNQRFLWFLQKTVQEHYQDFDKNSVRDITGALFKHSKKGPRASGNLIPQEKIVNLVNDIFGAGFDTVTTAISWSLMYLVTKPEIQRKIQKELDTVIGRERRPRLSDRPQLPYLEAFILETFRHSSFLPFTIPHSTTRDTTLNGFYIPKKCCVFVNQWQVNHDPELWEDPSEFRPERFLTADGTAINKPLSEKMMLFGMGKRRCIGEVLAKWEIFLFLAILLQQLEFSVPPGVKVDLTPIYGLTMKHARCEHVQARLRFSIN
The experiment in a line: Drug metabolism assessed as human CYP1A2-mediated metabolite formation at 2 uM after 30 mins by HPLC method. The data set is classed as ADME. The conditions noted are these: recombinant enzyme, 0.5 h. The method in brief: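 Each recombinant human P450 was used at 50 pmol/mL with an NADPH-generating system and 2 μM 14C-T-5224 (0.5% DMSO final). Buffer was 100 mM Tris-HCl pH 7.5, except 100 mM potassium phosphate pH 7.4 for CYP2A6 and CYP2C9*1. Incubation ran 30 min at 37°C and was stopped with acetonitrile/methanol. Radioactive metabolite peaks were detected by C18 HPLC.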

Data on 1 molecule can be found in ChEMBL document CHEMBL3526015, “Metabolism of the c-Fos/activator protein-1 inhibitor T-5224 by multiple human UDP-glucuronosyltransferase isoforms” (Drug Metab Dispos, 2011).

Take `O=C(O)CCc1cc(C(=O)c2ccc(OC3CCCC3)cc2O)ccc1OCc1ccc2c(O)noc2c1`: the Vmax/Km turned out to be 44 µL/min in data set [1] and 15.5 µL/min in data set [5]. The Vmax in data set [2] stood at 305 pmol/min. Besides, the Drug metabolism entry is reported as “metabolite_detected” in data set [3] and “metabolite_not_detected” in data set [8]. Moreover, the Km turned out to be 15.7 µM in data set [4] and 5.88 µM in data set [6]. Also, in data set [7], the Ki was 58 µM.

The term Vmax denotes the top rate of the reaction or transport when substrate is in excess. As usually defined, the Km is the substrate concentration at which the rate is half of its maximum.
